# Screening data: PubChem, The Scripps Research Institute Molecular Screening Center
# A selection: hits, their analogues and other compounds. The true share with any hit is near 4.5%.
# TAAR1 ag – human TAAR1 agonists, primary screen, Fluo-8 calcium fluorescence, CHO RD-HGA16 cells; Trace amine-associated receptor 1 (Homo sapiens), Q96RJ0; vehicle wells 0%, saturating PEA agonist 100%; activation, % at 3 µM; hit rate 0.99% among 360,000; AID 624467, 2012;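 active means activation above the mean activation of all test compounds in the run plus 3 SD, cut at about 38% in these data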
# Target sequence (Q96RJ0 whole entry, looked up): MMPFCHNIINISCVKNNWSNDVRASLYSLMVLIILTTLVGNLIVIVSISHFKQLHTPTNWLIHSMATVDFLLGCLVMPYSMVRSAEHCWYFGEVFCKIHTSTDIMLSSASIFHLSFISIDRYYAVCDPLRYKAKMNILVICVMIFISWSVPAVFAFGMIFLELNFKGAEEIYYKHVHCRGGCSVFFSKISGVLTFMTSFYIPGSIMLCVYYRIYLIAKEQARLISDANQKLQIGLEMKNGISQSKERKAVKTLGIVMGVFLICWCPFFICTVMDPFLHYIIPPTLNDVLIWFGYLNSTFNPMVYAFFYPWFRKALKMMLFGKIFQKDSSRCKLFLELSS
#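 Assay system: CHO-derived RD-HGA16 cells with stable Gα16 and human TAAR1; timing: 17-24 h seeding, 75 min 37 °C dye, 30 min RT; read-out: % activation from peak over basal fluorescence ratio, DMSO-to-PEA scaled; measured by: kinetic Fluo-8 calcium fluorescence; benchmarks: low control DMSO, high control PEA (EC100); doses: 3 µM single concentration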
# OX1R antag-1 – antagonists of human orexin 1 receptor (OX1R) | Orexin/Hypocretin receptor type 1 (Homo sapiens), O43613 | OX1R-expressing cells, FRET antagonist read-out | inhibition, % at 6.6 µM | hit rate 1.8% among 330,000; in the data active means inhibition mostly above about 38%, no sharp cut-off; inactive means mostly below about 40%;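 further: 0% = agonist challenge alone and 100% = reference antagonist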
# OX1R antag-2 – OX1R (HCRTR1) antagonists, primary screen, fluorescence, CHO/OX1R cells, Fluo-8 calcium, orexin A; Orexin/Hypocretin receptor type 1 (Homo sapiens), O43613; Fluo-8 calcium fluorescence; inhibition, % at 5 µM; hit rate 0.43% among 330,000;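 active means inhibition above its plate's threshold, mean inhibition of all tested compounds on the plate plus 3 SD, cut at about 37% in these data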;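 further: 0% = orexin A challenge wells and 100% = SB-334867-A antagonist wells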
# GPR7 antagonist – GPR7 receptor antagonists, primary screen, cell-based, fluorescence, single concentration; inhibition, % at 4.4 µM; Neuropeptides B/W receptor type 1 (Homo sapiens), P48145; hit rate 1.1% among 290,000; AID 1861, 2009; GPR7-expressing cells, fluorescence antagonist assay; in the data active means inhibition above about 16%, passing the limit was not always enough;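 further: cells stimulated with the agonist NPW; 0% = agonist with vehicle and 100% = vehicle without agonist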
# Target sequence (P48145 whole entry, looked up): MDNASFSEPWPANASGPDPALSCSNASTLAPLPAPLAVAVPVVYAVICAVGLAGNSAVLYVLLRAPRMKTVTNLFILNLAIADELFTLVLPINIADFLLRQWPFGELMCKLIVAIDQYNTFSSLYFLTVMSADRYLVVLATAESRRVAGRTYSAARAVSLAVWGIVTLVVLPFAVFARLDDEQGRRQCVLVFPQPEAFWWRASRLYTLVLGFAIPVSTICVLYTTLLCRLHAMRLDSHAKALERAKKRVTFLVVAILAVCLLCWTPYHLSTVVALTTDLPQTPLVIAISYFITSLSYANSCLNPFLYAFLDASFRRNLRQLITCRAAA
# TAAR1 antag – human TAAR1 antagonists, primary screen, Fluo-8 calcium fluorescence, CHO RD-HGA16 cells; hit rate 1.5% among 360,000; AID 624466, 2012; antagonist; inhibition, % at 3 µM;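 active means inhibition above a per-plate cutoff, the mean inhibition of test compounds on that plate plus 3 SD, cut at about 49% in these data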;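 further: 0% = DMSO plus EC80 beta-PEA response and 100% = DMSO alone without agonist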
#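 Material: CHO RD-HGA16 cells bearing hTAAR1; compound dosing: one-point dosing, 3 µM nominal final; schedule: dye loading 75 min at 37 °C, then 30 min room temperature; measured by: calcium fluorescence with Fluo-8; control set: vehicle and agonist controls; replication: n of 1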
# CHO parental Ca – ATP-evoked calcium signal inhibitors, parental CHO, primary screen, counter-screen for OX1R antagonist project, cell-based, fluorescence, Fluo-8 calcium dye; parental CHO-K1, ATP-induced calcium, Fluo-8 fluorescence; inhibition, % at 5.6 µM; hit rate 0.63% among 330,000;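 active means inhibition above that plate's mean sample inhibition plus 3 SD, cut at about 26% in these data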;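 further: 0% = ATP-challenged DMSO wells and 100% = DMSO wells without ATP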
#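 Test system: parental CHO cells; detection: calcium-sensitive Fluo-8 fluorescence; evaluation: percent inhibition of calcium signal; also added: ATP as calcium-mobilizing challenge; repeats: one well per compound; control set: ATP-challenged DMSO wells low, unchallenged DMSO wells high; compound: single nominal dose of 5.6 µM per compound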
# Numbers without * were called inactive; / = no result shown.
SMILES,TAAR1 ag,OX1R antag-1,OX1R antag-2,GPR7 antagonist,TAAR1 antag,CHO parental Ca
O=C(Nc1nccs1)c1ccc(-c2ccccc2Cl)o1,-2.7,59.1*,8.3,-15.4,-11.8,-36.0
CN(C)c1ccc(C(C(=O)NCc2ccccc2)N(Cc2cccnc2)C(=O)c2snc(C(N)=O)c2N)cc1 (configuration not stated),16.7,/,/,-8.5,56.2*,/
N#Cc1cc([N+](=O)[O-])ccc1NC(=O)CSc1n[nH]c(=O)[nH]c1=O,0.4,44.9*,-12.9,/,6.9,-13.4
N#CC1=C(N)Oc2cc(N)ccc2C1c1ccc(F)cc1 (configuration not stated),14.2,2.9,-9.6,-3.7,-1.7,7.8
O=C(/C=C/c1ccc(Cl)c([N+](=O)[O-])c1)Nc1cccnc1,17.3,54.4*,3.4,8.6,12.7,-17.5
Cc1cccc(C=NNc2cc(C)c3cccc(C)c3n2)n1,-0.2,/,/,/,0.2,/
Cc1onc(-c2c(Cl)cccc2Cl)c1CO/N=C(\C#N)c1c(Cl)cccc1Cl,2.5,18.4,-24.6,-5.9,49.1*,0.9
CC(=O)NC1CCCCN(C)C1=O (configuration not stated),1.1,/,/,/,0.3,/
COc1ccc(N2CCN(S(=O)(=O)c3ccc4c(c3)CCCC4)CC2)c([N+](=O)[O-])c1,-0.5,36.9*,36.2,7.7,18.0,6.1
Cc1cc(N=Nc2ccccc2C(=O)O)c(C)c(C)c1O,0.3,49.8*,-3.0,-5.4,-27.4,6.0
CCC1CCCCN1C(=O)COC(=O)CSc1ccc(C(N)=O)cc1[N+](=O)[O-] (configuration not stated),4.6,20.4,-12.4,/,-11.3,-16.6
O=[N+]([O-])c1ccc(S(=O)(=O)NCCc2cn3ccccc3n2)cc1,-0.1,42.4*,-11.2,-7.4,-11.2,-8.1
CC(C)c1[nH]nc2c1C(c1cccc(C(F)(F)F)c1)N(c1ccccc1)C2=O (configuration not stated),-0.4,/,/,/,-63.3,/
O=[N+]([O-])c1ccc(N2CCOCC2)cc1O,-0.3,42.4*,-5.4,9.8,6.2,-11.3
c1csc(-c2nc3c4ccccc4c4ccccc4c3[nH]2)c1,6.0,63.2*,-7.6,3.0,20.4,0.0
CSCCC(NC=O)C(=O)NC(C)C(=O)O (configuration not stated),0.4,/,/,/,-14.5,/
CO/N=C/c1ccc(N2CCN(C(=O)c3ccc(F)cc3)CC2)c([N+](=O)[O-])c1,37.9*,10.4,-4.9,5.8,38.5,-2.1
CCCC(=O)N1CCC1(C)C(=O)NS(=O)(=O)c1ccccc1Cl (configuration not stated),33.3,/,/,/,27.8,/
Cc1ccc(C(OCC(C)(C)C[N+](C)(C)C)c2ccccc2)cc1 (configuration not stated),3.0,17.8,-11.7,-16.9,-23.6,1.4
CN(C)S(=O)(=O)c1cccc(C(=O)Nc2cc(S(=O)(=O)N3CCOCC3)ccc2N2CCCC2)c1,0.3,/,/,/,13.9,/
COc1cc(/C=C(\C#N)c2nc3ccccc3[nH]2)ccc1OC(=O)c1ccco1,10.9,70.7*,14.2,2.2,18.1,2.1
CNc1nc(NC)c2cn[nH]c2n1,1.7,/,/,/,-7.1,/
COc1ccc(S(=O)(=O)N(C)C[C@H]2Oc3c(NC(=O)Nc4ccccc4)cccc3C(=O)N([C@H](C)CO)C[C@@H]2C)cc1,11.7,/,/,/,57.5*,/
NC(=O)c1c(NC(=O)c2ccccc2Cl)sc2c1CCC2,-0.9,34.5,-7.2,-6.4,-12.7,-16.9
COCCN=C1Sc2ccccc2[C@@H]2C[C@H]3[C@H](CON3C)CN12,1.2,/,/,/,-7.9,/
SMILES,TAAR1 ag,OX1R antag-1,OX1R antag-2,GPR7 antagonist,TAAR1 antag,CHO parental Ca
CCOc1ccc(CSC(=N)N)cc1,12.0,5.2,-1.4,-10.9,-5.0,5.0
COc1ccc(/C=C2\N=C(C)OC2=O)cc1OC(C)=O,0.1,/,/,-13.0,8.5,/
O=C(N[C@H](Cc1ccccc1)C(=O)N1CCN(c2ccc(Cl)cn2)CC1)[C@H]1O[C@@H](n2ccc(=O)[nH]c2=O)[C@H](O)[C@@H]1O,2.1,/,/,/,-11.0,/
O=c1c2cc([N+](=O)[O-])cc([N+](=O)[O-])c2[nH]n1-c1ccccc1,2.3,6.1,-11.5,-5.8,-21.0,-1.9
C[C@H](NC(=O)c1nc[nH]c1C(=O)NC1CCN(C(=O)OC(C)(C)C)CC1)C(=O)OCc1ccccc1,8.8,19.0,-9.6,-13.6,56.5*,-22.4
CCc1ccc(-c2nc(CSCC(=O)N3CCN(c4ncccn4)CC3)c(C)o2)cc1,1.6,41.6*,-14.0,-17.1,45.2,14.5
N#Cc1ccccc1Sc1ccccc1N,/,19.2,-10.9,-14.6,/,-4.9
O=C1c2ccccc2C(=O)N1CCC#C/C=C1\c2ccccc2C(=O)N1c1ccccc1,2.2,/,/,/,8.6,/
O=C(NC1CCCC1)C(c1cccs1)N(CC1CCCO1)C(=O)Cc1cccs1 (configuration not stated),3.0,21.5,-7.7,17.6*,12.4,-19.9
CCc1ccc([C@H]2[C@@H]3C(=O)C[C@@H]4C(=O)NC(=O)[C@@H]4[C@@H]3CN2S(=O)(=O)c2ccc(C)cc2)cc1,2.5,/,/,/,-9.3,/
CN(Cc1ccccc1)C(=O)[C@@H]1CCCN1C(=O)[C@@H]1CCCN1C(=O)OC(C)(C)C,2.5,/,/,/,10.7,/
Cc1ccc2c(COC(=O)c3ccccc3OC(F)F)cc(=O)oc2c1,7.9,65.7,18.4,6.9,53.8*,3.8
COc1ccc(/C=C/C(=O)Nc2ccc3c(c2)CCC3)cc1OC,2.7,73.2*,22.1,-3.0,-3.8,-23.9
CCOC(=O)C1=CCC(c2cccc(C)c2)N(S(=O)(=O)c2ccc(C)cc2)C1 (configuration not stated),1.9,/,/,/,37.2,/
C/C(=N/NC(=O)CN(c1ccccc1)S(=O)(=O)c1ccccc1)c1ccccc1O,1.0,49.7*,-24.0,-1.8,-4.3,0.4
O=c1ccc(-c2ccccc2)nn1Cc1ccccc1F,6.5,/,/,7.7,2.0,/
C/C(=N\NC(=O)c1cc(Br)ccc1O)c1cccc(NC(=O)c2ccccc2F)c1,4.4,59.2*,-14.6,-19.3,-19.3,-7.7
